Assay results: ChEMBL document CHEMBL4190374, “Structure-Function Evaluation of Imidazopyridine Derivatives Selective for δ-Subunit-Containing γ-Aminobutyric Acid Type A (GABAA) Receptors” (J Med Chem, 2018)
Values belong to the molecule of their own block, whether it stands above or below them. Active and inactive are the calls of the source. The rule behind the calls is not given here.

Assays:
[1] = molecular target: T1, Gamma-aminobutyric acid receptor subunit alpha-6/beta-3 (Rattus norvegicus) (UniProt P30191+P63079); assay: Displacement of [3H]EBOB from rat GABA-A receptor alpha6beta3 expressed in HEK293 cell membranes at 20 uM after 90 mins by liquid scintillation counting analysis relative to control
[2] = molecular target: GABA A receptor alpha-6/beta-2/gamma-2 (Rattus norvegicus) (UniProt P18508+P30191+P63138); assay: Displacement of [3H]EBOB from rat GABA-A receptor alpha6beta2gamma2 expressed in HEK293 cell membranes at 10 uM after 90 mins by liquid scintillation counting analysis relative to control
Procedure, shortened: (§1)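 Crude membranes from HEK 293 cells transiently Ca-phosphate-transfected with rat subunit cDNAs, harvested at 48 h. Membranes (150-200 µg protein) incubated with 3 nM [3H]EBOB in 50 mM Tris/citrate pH 7.3 plus 0.2 M NaCl. Compound up to 10 µM, final DMSO 0.1%, no GABA, 90 min at 21 °C. Bound radioligand collected by GF/C filtration and counted by scintillation.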

[3] = molecular target: T2, Gamma-aminobutyric acid receptor subunit alpha-6/beta-3/delta (Rattus norvegicus, UniProt P18506+P30191+P63079); assay: Displacement of [3H]EBOB from rat GABA-A receptor alpha6beta3delta expressed in HEK293 cell membranes after 90 mins by liquid scintillation counting analysis; procedure, shortened: as §1
[4] = molecular target: Gamma-aminobutyric acid receptor subunit alpha-6/beta-2 (Rattus norvegicus) (UniProt P30191+P63138); assay: Displacement of [3H]EBOB from rat GABA-A receptor alpha6beta2 expressed in HEK293 cell membranes at 10 uM after 90 mins by liquid scintillation counting analysis relative to control; procedure, shortened: as §1
[5] = molecular target: Gamma-aminobutyric acid receptor subunit alpha-6/beta-2/delta (Rattus norvegicus) (UniProt P18506+P30191+P63138); assay: Displacement of [3H]EBOB from rat GABA-A receptor alpha6beta2delta expressed in HEK293 cell membranes up to 10 uM after 90 mins by liquid scintillation counting analysis relative to control; procedure, shortened: as §1
[6] = molecular target: Gamma-aminobutyric acid receptor subunit alpha-6/beta-2/delta (Rattus norvegicus, UniProt P18506+P30191+P63138); assay: Displacement of [3H]EBOB from rat GABA-A receptor alpha6beta2delta expressed in HEK293 cell membranes after 90 mins by liquid scintillation counting analysis; procedure, shortened: as §1
[7] = molecular target: T3, Gamma-aminobutyric acid receptor subunit alpha-6/beta-3 (Rattus norvegicus, UniProt P30191+P63079); assay: (§2) Displacement of [3H]EBOB from rat GABA-A receptor alpha6beta3 expressed in HEK293 cell membranes after 90 mins in presence of GABA by liquid scintillation counting analysis
[8] = molecular target: T1, Gamma-aminobutyric acid receptor subunit alpha-6/beta-3 (Rattus norvegicus); assay: as §2
[9] = molecular target: T2, Gamma-aminobutyric acid receptor subunit alpha-6/beta-3/delta; assay: (§3) Displacement of [3H]EBOB from rat GABA-A receptor alpha6beta3delta expressed in HEK293 cell membranes after 90 mins in presence of GABA by liquid scintillation counting analysis
[10] = molecular target: T4, Gamma-aminobutyric acid receptor subunit alpha-6/beta-3/delta (Rattus norvegicus) (UniProt P18506+P30191+P63079); assay: as §3
[11] = molecular target: T5, Gamma-aminobutyric acid receptor subunit alpha-6/beta-3/gamma-2 (Rattus norvegicus) (UniProt P18508+P30191+P63079); assay: Displacement of [3H]EBOB from rat GABA-A receptor alpha6beta3gamma2 expressed in HEK293 cell membranes up to 10 uM after 90 mins by liquid scintillation counting analysis relative to control; procedure, shortened: as §1
[12] = molecular target: Gamma-aminobutyric acid receptor subunit alpha-4/beta-3/gamma-2 (Rattus norvegicus) (UniProt P18508+P28471+P63079); assay: Displacement of [3H]EBOB from rat GABA-A receptor alpha4beta3gamma2 expressed in HEK293 cell membranes at 20 uM after 90 mins by liquid scintillation counting analysis relative to control
[13] = molecular target: T5, Gamma-aminobutyric acid receptor subunit alpha-6/beta-3/gamma-2 (Rattus norvegicus); assay: (§4) Displacement of [3H]EBOB from rat GABA-A receptor alpha6beta3gamma2 expressed in HEK293 cell membranes after 90 mins in presence of GABA by liquid scintillation counting analysis
[14] = molecular target: T6, Gamma-aminobutyric acid receptor subunit alpha-6/beta-3/gamma-2 (Rattus norvegicus, UniProt P18508+P30191+P63079); assay: as §4
[15] = molecular target: Gamma-aminobutyric acid receptor subunit alpha-1/beta-3/delta (Rattus norvegicus) (UniProt P18506+P62813+P63079); assay: Displacement of [3H]EBOB from rat GABA-A receptor alpha1beta3delta expressed in HEK293 cell membranes at 20 uM after 90 mins by liquid scintillation counting analysis relative to control
[16] = molecular target: Gamma-aminobutyric acid receptor subunit alpha-4/beta-3 (Rattus norvegicus) (UniProt P28471+P63079); assay: Displacement of [3H]EBOB from rat GABA-A receptor alpha4beta3 expressed in HEK293 cell membranes at 20 uM after 90 mins by liquid scintillation counting analysis relative to control
[17] = molecular target: Gamma-aminobutyric acid receptor subunit alpha-4/beta-3/delta (Rattus norvegicus) (UniProt P18506+P28471+P63079); assay: Displacement of [3H]EBOB from rat GABA-A receptor alpha4beta3delta expressed in HEK293 cell membranes at 20 uM after 90 mins by liquid scintillation counting analysis relative to control
[18] = molecular target: Gamma-aminobutyric acid receptor subunit alpha-1/beta-3/gamma-2 (Rattus norvegicus) (UniProt P18508+P62813+P63079); assay: Displacement of [3H]EBOB from rat GABA-A receptor alpha1beta3gamma2 expressed in HEK293 cell membranes at 20 uM after 90 mins by liquid scintillation counting analysis relative to control
[19] = molecular target: T4, Gamma-aminobutyric acid receptor subunit alpha-6/beta-3/delta (Rattus norvegicus); assay: Displacement of [3H]EBOB from rat GABA-A receptor alpha6beta3delta expressed in HEK293 cell membranes up to 10 uM after 90 mins by liquid scintillation counting analysis relative to control; procedure, shortened: as §1
[20] = molecular target: T6, Gamma-aminobutyric acid receptor subunit alpha-6/beta-3/gamma-2; assay: Displacement of [3H]EBOB from rat GABA-A receptor alpha6beta3gamma2 expressed in HEK293 cell membranes after 90 mins by liquid scintillation counting analysis; procedure, shortened: as §1
[21] = molecular target: T1, Gamma-aminobutyric acid receptor subunit alpha-6/beta-3 (Rattus norvegicus); assay: Displacement of [3H]EBOB from rat GABA-A receptor alpha6beta3 expressed in HEK293 cell membranes up to 10 uM after 90 mins by liquid scintillation counting analysis relative to control; procedure, shortened: as §1
[22] = molecular target: T3, Gamma-aminobutyric acid receptor subunit alpha-6/beta-3; assay: Displacement of [3H]EBOB from rat GABA-A receptor alpha6beta3 expressed in HEK293 cell membranes after 90 mins by liquid scintillation counting analysis; procedure, shortened: as §1

T2 sequence (P18506 whole entry): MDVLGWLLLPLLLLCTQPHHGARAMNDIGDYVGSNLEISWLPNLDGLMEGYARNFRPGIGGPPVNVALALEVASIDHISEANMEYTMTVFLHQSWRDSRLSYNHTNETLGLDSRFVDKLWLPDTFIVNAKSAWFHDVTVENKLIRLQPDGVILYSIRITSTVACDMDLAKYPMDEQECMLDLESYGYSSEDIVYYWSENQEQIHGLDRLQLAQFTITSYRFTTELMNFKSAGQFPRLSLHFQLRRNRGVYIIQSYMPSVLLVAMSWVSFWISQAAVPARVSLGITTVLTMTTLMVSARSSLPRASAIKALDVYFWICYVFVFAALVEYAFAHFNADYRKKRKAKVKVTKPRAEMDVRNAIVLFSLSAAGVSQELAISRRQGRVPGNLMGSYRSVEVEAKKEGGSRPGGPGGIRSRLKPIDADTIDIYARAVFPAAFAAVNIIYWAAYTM
T2 sequence (P30191 whole entry): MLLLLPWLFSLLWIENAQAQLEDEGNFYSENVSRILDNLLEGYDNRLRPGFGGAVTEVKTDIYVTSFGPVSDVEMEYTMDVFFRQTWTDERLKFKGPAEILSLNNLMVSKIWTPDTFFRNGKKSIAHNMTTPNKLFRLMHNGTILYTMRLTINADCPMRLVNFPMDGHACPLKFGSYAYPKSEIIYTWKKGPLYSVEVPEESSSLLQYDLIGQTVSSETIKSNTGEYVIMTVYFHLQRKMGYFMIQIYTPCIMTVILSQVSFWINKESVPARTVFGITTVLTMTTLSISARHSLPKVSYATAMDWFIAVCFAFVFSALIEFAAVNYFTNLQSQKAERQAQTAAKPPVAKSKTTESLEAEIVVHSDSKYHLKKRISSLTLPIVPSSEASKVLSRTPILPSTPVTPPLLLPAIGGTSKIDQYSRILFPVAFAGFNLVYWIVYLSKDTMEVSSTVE
T2 sequence (P63079 whole entry): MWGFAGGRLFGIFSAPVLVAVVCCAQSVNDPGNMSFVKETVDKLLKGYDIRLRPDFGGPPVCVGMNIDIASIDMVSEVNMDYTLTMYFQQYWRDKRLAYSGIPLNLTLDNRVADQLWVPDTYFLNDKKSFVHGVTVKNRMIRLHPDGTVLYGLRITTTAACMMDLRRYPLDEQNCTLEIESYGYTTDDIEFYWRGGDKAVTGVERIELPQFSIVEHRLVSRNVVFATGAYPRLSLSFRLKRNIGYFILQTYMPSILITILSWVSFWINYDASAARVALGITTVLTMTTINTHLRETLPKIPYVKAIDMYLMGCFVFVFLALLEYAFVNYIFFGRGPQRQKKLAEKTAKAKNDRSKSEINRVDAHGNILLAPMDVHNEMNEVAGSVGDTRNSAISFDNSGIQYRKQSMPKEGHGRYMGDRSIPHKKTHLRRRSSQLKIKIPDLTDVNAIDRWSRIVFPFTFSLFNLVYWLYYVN
T3 sequence (P30191 whole entry): as the sequence (P30191 whole entry) above
T3 sequence (P63079 whole entry): as the sequence (P63079 whole entry) above
T6 sequence (P18508 whole entry): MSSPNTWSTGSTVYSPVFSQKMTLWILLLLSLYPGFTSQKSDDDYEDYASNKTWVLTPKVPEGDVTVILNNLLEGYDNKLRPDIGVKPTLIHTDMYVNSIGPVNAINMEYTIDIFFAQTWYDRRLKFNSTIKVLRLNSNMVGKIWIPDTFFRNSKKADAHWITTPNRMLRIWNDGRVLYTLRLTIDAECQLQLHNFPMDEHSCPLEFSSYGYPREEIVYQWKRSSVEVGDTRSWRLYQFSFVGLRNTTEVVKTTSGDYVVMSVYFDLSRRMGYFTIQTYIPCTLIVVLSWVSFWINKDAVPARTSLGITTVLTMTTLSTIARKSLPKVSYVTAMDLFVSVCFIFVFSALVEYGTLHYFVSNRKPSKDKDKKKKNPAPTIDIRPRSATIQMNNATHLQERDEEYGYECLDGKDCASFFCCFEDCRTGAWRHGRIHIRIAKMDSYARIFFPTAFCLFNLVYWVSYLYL
T6 sequence (P30191 whole entry): as the sequence (P30191 whole entry) above
T6 sequence (P63079 whole entry): as the sequence (P63079 whole entry) above
Gamma-aminobutyric acid receptor subunit alpha-6/beta-2/delta, sequence (P18506 whole entry): as the sequence (P18506 whole entry) above
Gamma-aminobutyric acid receptor subunit alpha-6/beta-2/delta, sequence (P30191 whole entry): as the sequence (P30191 whole entry) above
Gamma-aminobutyric acid receptor subunit alpha-6/beta-2/delta, sequence (P63138 whole entry): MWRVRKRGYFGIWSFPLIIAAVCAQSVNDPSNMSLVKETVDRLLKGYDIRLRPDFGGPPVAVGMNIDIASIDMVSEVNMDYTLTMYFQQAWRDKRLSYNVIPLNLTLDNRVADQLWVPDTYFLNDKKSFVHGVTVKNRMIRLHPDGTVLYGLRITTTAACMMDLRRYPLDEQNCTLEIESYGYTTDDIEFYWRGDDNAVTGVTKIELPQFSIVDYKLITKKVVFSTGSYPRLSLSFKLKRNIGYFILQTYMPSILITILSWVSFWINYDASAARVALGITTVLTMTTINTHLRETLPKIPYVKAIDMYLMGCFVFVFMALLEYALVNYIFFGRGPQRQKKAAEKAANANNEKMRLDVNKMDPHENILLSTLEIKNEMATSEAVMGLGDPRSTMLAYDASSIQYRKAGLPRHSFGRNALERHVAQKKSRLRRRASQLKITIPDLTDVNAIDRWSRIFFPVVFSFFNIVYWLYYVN

- inhibition [1]: inactive
- Imax [2]: 13%
- IC50 [3]: 2180 nM
- inhibition [4]: inactive
- Imax [5]: 54%
- IC50 [6]: 2430 nM
- IC50 [7]: 4070 nM
- Imax [8]: 26%
- IC50 [9]: 870 nM
- Imax [10]: 51%
- Imax [11]: 10%
- inhibition [12]: inactive
- Imax [13]: 40%
- IC50 [14]: 4340 nM
- inhibition [15]: inactive
- inhibition [16]: inactive
- inhibition [17]: inactive
- inhibition [18]: inactive
Compound: CCCCOc1ccc(C(=O)Nc2c(-c3cccs3)nc3ccc(Br)cn23)cc1

- Imax [19]: 71%
- IC50 [3]: 860 nM
- Imax [11]: 24%
- IC50 [20]: 5510 nM
- Imax [21]: 46%
- IC50 [22]: 2500 nM
Compound: CCCCOc1ccc(C(=O)Nc2c(-c3cccs3)nc3c(Br)cc(Br)cn23)cc1

- Imax [19]: 38%
- IC50 [3]: 1000 nM
- inhibition [11]: inactive
- inhibition [21]: inactive
Compound: O=C(Nc1c(-c2cccs2)nc2c(Br)cc(Br)cn12)c1ccc(OCCCF)cc1

- Imax [19]: 87%
- IC50 [3]: 1200 nM
- Imax [11]: 103%
- IC50 [20]: 3390 nM
- Imax [21]: 91%
- IC50 [22]: 3060 nM
Compound: O=C(Nc1c(-c2cccs2)nc2c(Br)cc(Br)cn12)c1ccc(F)cc1
